Test results reported in ChEMBL document CHEMBL1141177, “The novel L- and D-amino acid derivatives of hydroxyurea and hydantoins: synthesis, X-ray crystal structure study, and cytostatic and antiviral activity evaluations” (J Med Chem, 2005).
In brackets after ≈: the same amount, converted by molar mass.

What was measured:
[1] = Effective concentration required to reduce plaque formation by Davis strain of CMV virus in Human embryonic lung cells; type: functional, cell-based
How it was run: (§1)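 Plaque reduction assay in human embryonic lung (HEL) cell cultures, virus input 100 plaque forming units. Viruses: CMV strains AD-169 and Davis, VZV TK+ strain OKA and TK− strain 07/1. EC50 is the concentration that reduces virus plaque formation by 50%.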

Human alphaherpesvirus 3 [2] = experiment: Reduction of plaque formation by VZV07/1 strain of thymidine kinase(TK-) deficient VZ virus in human embryonic lung cells; type: functional, organism-based; conditions: Human alphaherpesvirus 3, lung
L1210 = experiment: Inhibition of murine leukemia cells (L1210) growth; type: functional, cell-based; conditions: Mus musculus
MOLT-4 = experiment: Inhibition of human T-lymphocyte cell line (Molt4/C8) growth; type: functional, cell-based
MIA PaCa-2 = experiment: Inhibition of pancreatic carcinoma cell line (MiaPaCa-2) growth; type: functional, cell-based; conditions: Homo sapiens
How it was run: (§2)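 Monolayers in DMEM with 10% FBS, 2 mM L-glutamine, penicillin/streptomycin, 37 °C, 5% CO2. Cells seeded on day 0, then compounds added in 5- and 10-fold dilutions (10^-8–10^-4 M) for 72 h. MTT read-out at 570 nm. Percent growth calculated relative to time-zero and untreated OD. Quadruplicates in three experiments; IC50 by linear interpolation, highest concentration reported as ">" when not reached.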

HeLa = experiment: Inhibition of cervical carcinoma cell line (HeLa) growth; type: functional, cell-based; conditions: Homo sapiens; how it was run: as §2
WI-38 = experiment: Inhibition of normal human fibroblast cell line (WI 38) growth; type: functional, cell-based; how it was run: as §2
HEL [3] = experiment: Cytotoxic concentration to reduce the 50% cell growth of human embryonic lung cells; type: functional
Human alphaherpesvirus 3 [4] = experiment: Effective concentration of compound required to reduce plaque formation by OKA strain of thymidine kinase positive VZ virus TK+ in human embryonic lung cells; type: functional, organism-based; conditions: Human alphaherpesvirus 3, lung
[5] = Effective concentration required to reduce plaque formation by AD-169 strain of CMV virus in Human embryonic lung cells; type: functional, cell-based; how it was run: as §1
HEL [6] = experiment: Minimum cytotoxic concentration of compound that causes alteration of cell morphology in human embryonic lung cells; type: functional
How it was run: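 Human embryonic lung (HEL) cells were examined microscopically. MCC is the minimum concentration that causes a detectable alteration of cell morphology.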

MCF7 = experiment: Inhibition of breast carcinoma cell line (MCF-7) growth; type: functional, cell-based; conditions: Homo sapiens; how it was run: as §2
HEp-2 = experiment: Inhibition of laryngeal carcinoma cell line (Hep-2) growth; type: functional, cell-based; conditions: Homo sapiens; how it was run: as §2
SW-620 = experiment: Inhibition of colon carcinoma cell line (SW 620) growth; type: functional, cell-based; conditions: Homo sapiens; how it was run: as §2
Cytomegalovirus [7] = experiment: Effective concentration of the compound to reduce plaque-formation of Cytomegalovirus davis strain in human embryonic lungcell cultures; type: functional, organism-based; conditions: Human betaherpesvirus 5; how it was run: as §1
Cytomegalovirus [8] = experiment: Effective concentration to reduce plaque formation of Cytomegalovirus AD-169 strain in human embryonic lung cell cultures; type: functional, organism-based; conditions: Human betaherpesvirus 5, lung; how it was run: as §1
[9] = Homo sapiens, HEL, read-out: CC50

SMILES | EC50 [1] [µg/mL] | EC50 (Human alphaherpesvirus 3 [2]) [µg/mL] | IC50 (L1210) [µM] | IC50 (MOLT-4) [µM] | IC50 (MIA PaCa-2) [µM] | IC50 (HeLa) [µM] | IC50 (WI-38) [µM] | CC50 (HEL [3]; [9]) [µg/mL] | EC50 (Human alphaherpesvirus 3 [4]) [µg/mL] | EC50 [5] [µg/mL] | MCC (HEL [6]) [µg/mL] | IC50 (MCF7) [µM] | IC50 (HEp-2) [µM] | IC50 (SW-620) [µM] | EC50 (Cytomegalovirus [7]) [µg/mL] | CC50 (HEL [3]) [µg/mL] | EC50 (Cytomegalovirus [8]) [µg/mL]
CC(C)C(NC(=O)n1nnc2ccccc21)C(=O)NC1CCCCC1 (stereo unspecified) | > 16 | > 3.2 | 108 | 97 | > 100 | 96.4 | ≥ 100 | 90 (≈ 262 µM) | > 3.2 | > 80 | ≥ 80 | 79.3 | 60 | > 100 | – | – | –
Nc1ccn(C[C@@H](CO)OCP(=O)(O)O)c(=O)n1.O.O [CIDOFOVIR] | 0.13 | – | – | – | – | – | – | 21.3 | – | 0.13 | > 400 | – | – | – | 0.13 | 21.3 | 0.13
Nc1nc2c(ncn2COC(CO)CO)c(=O)[nH]1 [GANCICLOVIR] | 0.34 (≈ 1.33 µM) | – | – | – | – | – | – | – | – | 0.24 (≈ 0.94 µM) | > 400 | – | – | – | 0.34 (≈ 1.33 µM) | – | 0.24 (≈ 0.94 µM)
